Laboratory results reported in ChEMBL document CHEMBL4265929, “4-Hydroxy-1,2,3-triazole moiety as bioisostere of the carboxylic acid function: a novel scaffold to probe the orthosteric γ-aminobutyric acid receptor binding site” (Eur J Med Chem, 2018).

Legend:
[1] = Ionization constant, pKa of the compound; format: physicochemical
How it was run: (§1)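 Potentiometric titration of about 1 mM aqueous compound, ionic strength 0.15 M KCl. Solution acidified to pH 1.8 with 0.5 N HCl, then titrated with standardized 0.5 N KOH to pH 12.2 at 25 °C under argon. pKa taken as mean of four titrations.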

[2] = Displacement of [3H]muscimol from GABAA receptor in Sprague-Dawley rat brain synaptic membranes after 60 mins by Topcount scintillation counting method
How it was run: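 Synaptic membranes from male SPRD rat cortex and central hemispheres, washed four times (50 mM Tris-HCl pH 7.4, 48,000g, 4 °C). Membranes (70–80 µg protein) incubated with [3H]muscimol (5 nM final) and graded compound concentrations, 60 min, 0 °C. GF/C filtration, scintillation counting. Non-specific binding with 1.0 mM GABA. Triplicates, ≥3 experiments. IC50 converted to Ki (modified Cheng–Prusoff); mean pKi ± SEM.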

[3] = Ionization constant, pKa of the compound in methanol by diode array detection method; format: physicochemical
[4] = Ionization constant, pKa of the compound in KCl at pH 1.8 by potentiometric titration method; format: physicochemical; how it was run: as §1

On1cc(C2CCNCC2)cn1
pKa [1]: 5.4 | Ki [2]: 10 µM

Oc1cc(C2CCNCC2)[nH]n1
Ki [2]: > 100 µM | pKa [3]: 6.7

Cn1nc(O)c(CCN)n1
Ki [2]: > 100 µM | pKa [4]: 5.92

Oc1nn(C2CCNCC2)nc1CCC(c1ccccc1)c1ccccc1
Ki [2]: > 100 µM

Oc1nn(C2CCNCC2)nc1Cc1ccc2ccccc2c1
Ki [2]: 3.3 µM | pKi [2]: 5.49

NCCc1nsnc1O
Ki [2]: 75 µM | pKi [2]: 4.13 | pKa [4]: 4.54

Oc1nnn(C2CCNCC2)c1Cc1ccc2ccccc2c1
Ki [2]: 2.4 µM | pKi [2]: 5.62

Oc1cnn(C2CCNCC2)n1
Ki [2]: > 100 µM | pKa [4]: 6.36

Oc1cn(C2CCNCC2)nn1
Ki [2]: 55 µM | pKi [2]: 4.26 | pKa [4]: 6.51

Oc1nnn(C2CCNCC2)c1CCC(c1ccccc1)c1ccccc1
Ki [2]: 1.6 µM | pKi [2]: 5.8
